Laboratory results: ChEMBL document CHEMBL5113379, “4-Oxooctahydroquinoline-1(2H)-carboxamides as hepatitis B virus (HBV) capsid core protein assembly modulators” (Bioorg Med Chem Lett, 2022)
Activity calls are given as the source filed them. No cut-off for these calls is given here.

Columns and labels:
[1] = system: Hepatitis B virus; assay: Antiviral activity against HBV infected in mouse AML12HBV10 cells assessed as reduction in viral replication incubated for 48 hrs and measured by [alpha-32P]UTP-labeled radio-probe based dot blot hybridization assay; type: functional, organism-based
In short: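 The test used the stable HBV line AML12HBV10, derived from immortalized mouse hepatocytes (AML12). HBV replication was measured by dot blot hybridization and EC50 was determined.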

[2] = Metabolic stability in human liver microsomes assessed as half-life; type: ADME, Microsome; settings: microsomes
[3] = Metabolic stability in mouse liver microsomes assessed as half-life; type: ADME, Microsome; settings: microsomes
[4] = Cytotoxicity against mouse […] measured by MTT assay; type: toxicity, cell-based, AML12HBV10; settings: aml12hbv10
In short: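 Cytotoxicity was measured by MTT assay in the stable HBV line AML12HBV10, derived from immortalized mouse hepatocytes (AML12), and CC50 was determined.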

[5] = system: HepDES19; assay: Antiviral activity against HBV infected in human HepDES19 cells assessed as reduction of capsid associated HBV DNA 1 uM measured by agarose gel electrophoresis-based particle gel assay; type: functional, cell-based
In short: (§1)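 HepDES19 cells were kept with tetracycline to block pgRNA transcription (negative control) or without it to induce pgRNA transcription and HBV DNA replication. Compounds (1, 2 or 5 μM) or DMSO were added starting 24 h after tet removal and kept for 6 days.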

[6] = system: HepDES19; assay: Antiviral activity against HBV infected in human HepDES19 cells assessed reduction of amounts of encapsidated pgRNA 5 uM […] by northern blot hybridization assay; type: functional, cell-based
In short: (§2)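 In tet-inducible HepDES19 cells, pgRNA transcription was induced by tetracycline removal; tet-maintained cells were the negative control. Treatment with DMSO or compound at 2 or 5 μM began 24 h after tet removal and lasted 6 days. Encapsidated pgRNA was detected by Northern blot hybridization, with ribosomal RNA as loading control.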

[7] = system: HepDES19; assay: Antiviral activity against HBV infected in human HepDES19 cells assessed as reduction of capsid associated HBV DNA 5 uM measured by agarose gel electrophoresis-based particle gel assay; type: functional, cell-based; in short: as §1
[8] = system: HepDES19; assay: Antiviral activity against HBV infected in human HepDES19 cells assessed reduction of amounts of encapsidated pgRNA 2 uM […] by northern blot hybridization assay; type: functional, cell-based; in short: as §2
[9] = system: HepDES19; assay: Antiviral activity against HBV infected in human HepDES19 cells assessed as reduction in levels of intracellular core protein 2 uM measured by Western blot assay; type: functional, cell-based
In short: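 HepDES19 cells kept in tetracycline, then switched to tet-free medium to induce pgRNA transcription and HBV DNA replication; tet-maintained cells serve as negative control. Treatment with compound or DMSO started 24 h after tet removal and continued for 6 days. Intracellular core protein was detected by Western blot with an antibody against the C-terminal 14 residues of core, with β-actin as loading control.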

[10] = system: HepDES19; assay: Antiviral activity against HBV infected in human HepDES19 cells assessed as reduction of capsid associated HBV DNA 2 uM measured by agarose gel electrophoresis-based particle gel assay; type: functional, cell-based; in short: as §1
[11] = Hepatitis B virus, AML12HBV10, 48 h

Compound	EC50 [1, 11] [µM]	CC50 [4] [µM]	also measured
O=C(Nc1ccc(F)c(Cl)c1)N1CCOc2ccccc21	0.52	> 100	t1/2 [2]: 14.7 min; t1/2 [3]: < 4 min
O=C(Nc1ccc(F)c(Cl)c1)C1CCCc2ccccc21 (stereo not drawn)	9.4	25	
O=C(Nc1ccc(F)c(Cl)c1)c1cccc2c1OCC2	2.18	4.6	
O=C1CCCN(C(=O)Nc2ccc(F)c(Cl)c2)c2ccccc21	> 10	> 100	
O=C(Nc1ccc(F)c(Cl)c1)c1cccc2ccoc12	0.73	> 100	t1/2 [2]: 61.2 min; t1/2 [3]: 6 min
Cc1cc(NC(=O)N2CCC(=O)[C@H]3CCCC[C@H]32)ccc1F	0.38	> 20	
O=C(Nc1ccc(F)c(Cl)c1)c1cccc2nccnc12	2.39	> 12.5	
O=C(Nc1ccc2c(c1)OCO2)c1cccc2c1OCCO2	4.2	> 100	
N#Cc1cc(NC(=O)N2CCC(=O)[C@H]3CCCC[C@H]32)ccc1F	0.85	> 20	
C=C1[C@H](CO)[C@@H](O)C[C@@H]1n1cnc2c(=O)[nH]c(N)nc21			Activity [5]: Active
O=C1CCN(C(=O)Nc2ccc(F)c(Cl)c2)c2ccccc21	1.32	> 12.5	t1/2 [2]: 47.2 min; t1/2 [3]: 10 min
O=C1CCN(C(=O)Nc2ccc(F)c(Cl)c2)C(c2ccccc2)C1 (stereo not drawn)	5.01	> 100	
O=C(Nc1ccc(F)c(Cl)c1)c1cc(S(=O)(=O)N2CCC(O)CC2)cc2c1OCCO2	5.57	> 50	
O=C1CCN(C(=O)Nc2ccc(F)c(Cl)c2)c2ccc(Cl)cc21	4.83	> 100	
O=C1CCN(C(=O)Nc2ccc(F)c(Cl)c2)C2CCCCC12 (stereo in doubt; 61)			Activity [6]: Active; Activity [7]: Active
COC(=O)C1=C(C)NC(c2ncc(F)cc2F)=N[C@H]1c1ccc(F)cc1Cl			Activity [8]: Active; Activity [9]: Active; Activity [10]: Active
CCC(C)NS(=O)(=O)c1cc2c(c(C(=O)Nc3ccc(F)c(Cl)c3)c1)OCCO2 (stereo not drawn)	1.64	> 33.3	t1/2 [2]: 37.4 min; t1/2 [3]: 16.4 min
O=C1CCN(C(=O)Nc2ccc(F)c(C(F)F)c2)[C@@H]2CCCC[C@H]12	0.26	> 20	t1/2 [2]: 69 min; t1/2 [3]: 35 min
O=C(CC1COCCO1)Nc1ccc(F)c(Cl)c1 (stereo not drawn)	5.02	> 100	
O=C1COc2cccc(C(=O)Nc3ccc(F)c(Cl)c3)c2N1	> 10	> 50	
O=C(Nc1ccc2ncsc2c1)c1cccc2c1OCCO2	> 10	> 50	
O=C1CCN(C(=O)Nc2ncc(F)c(Cl)n2)[C@@H]2CCCC[C@H]12	> 10	> 50	
O=C1CC2CCC(C1)N2C(=O)Nc1ccc(F)c(Cl)c1	> 10	> 100	
O=C(Nc1ccc(C(F)(F)F)c(Cl)c1)c1cccc2c1OCCO2	1.59	> 50	t1/2 [2]: 44.4 min; t1/2 [3]: 6.9 min
O=C(Nc1cc(Cl)nc(Cl)c1)c1cccc2c1OCCO2	6.3	> 33.3	
C[C@@H](NS(=O)(=O)c1cc2c(c(C(=O)Nc3ccc(F)c(Cl)c3)c1)OCCO2)c1ccncc1	13.4		
O=C(Nc1ccnc(Cl)c1)c1cccc2c1OCCO2	4.65	> 100	

Compound	EC50 [1, 11] [µM]	CC50 [4] [µM]	also measured
CC1(C)Cc2cccc(C(=O)Nc3ccc(F)c(Cl)c3)c2O1	1.48	> 50	
O=C1CCN(C(=O)Nc2ccc(F)c(C(F)(F)F)c2)[C@@H]2CCCC[C@H]12	0.97	> 20	
O=C(Nc1ccc(N2CCOCC2)c(Cl)c1)c1cccc2c1OCCO2	> 10	> 25	
O=C1CCC(C(=O)Nc2ccc(F)c(Cl)c2)c2ccccc21 (stereo not drawn)	1.67	> 100	t1/2 [3]: 5.8 min
C[C@@H](NS(=O)(=O)c1ccc(F)c(C(=O)Nc2ccc(F)c(F)c2)c1)C1CC1			Activity [6]: Active
O=C1CC(c2ccccc2)N(C(=O)Nc2ccc(F)c(Cl)c2)c2ccccc21 (stereo not drawn)	2.89	> 50	
O=C(Nc1ccc(F)c(Cl)c1)N1CCOc2cccnc21	> 10	26.3	
O=C(Nc1ccc(F)c(Cl)c1)c1cccc2c1OCCO2	0.2	> 50	t1/2 [2]: 1.7 min; t1/2 [3]: 6.6 min
O=C(Nc1ccc(F)c(Cl)c1)c1cccc2c1OCCC2	0.75	> 12.5	
O=C1CCN(C(=O)Nc2ccc(F)c(Cl)c2)C2CCCCC12 (stereo in doubt; 60)			EC50 ([1]; aml12hbv10): 1.86 µM; t1/2 [2]: 48 min; t1/2 [3]: 7 min
O=C1CCN(C(=O)Nc2cccc(Cl)c2)[C@@H]2CCCC[C@H]12	0.22	> 20	
O=C(Nc1ccc(F)c(Cl)c1)c1cccc2c1OC(F)(F)O2	0.11	> 100	t1/2 [2]: 16.4 min; t1/2 [3]: 11 min
O=C(NC1CC(F)(F)C1)c1cccc2c1OCCO2	> 10	> 100	
O=C1CCN(C(=O)Nc2ccc(F)c(Cl)c2)C2CCCCC12 (stereo not drawn)			EC50 ([1]; aml12hbv10): 1.81 µM; t1/2 [2]: 5 min; t1/2 [3]: 7.8 min
O=C1CC2CC1CN2C(=O)Nc1ccc(F)c(Cl)c1 (stereo not drawn)	> 10	> 100	
O=C1CCN(C(=O)Nc2ccnc(Cl)n2)[C@@H]2CCCC[C@H]12	> 10	> 100	
O=C(Nc1ccc(F)c(Cl)c1)n1[nH]c(=O)c2ccccc21	> 10	> 100	
O=C(Nc1ccc(F)c(Cl)c1)c1cccc2cc[nH]c12	4.48	> 33.3	
O=C(Nc1ccc2c(c1)CCC2)c1cccc2c1OCCO2	> 10	> 50	
N#Cc1ccc(NC(=O)c2cccc3c2OCCO3)cc1Cl	3.84	> 50	
O=C(NCc1ccc(F)cc1F)c1cccc2c1OCCO2	4.62	> 20	
O=C(Nc1ccc(F)c(Cl)c1)N1CCS(=O)(=O)c2ccccc21	> 10	> 100	
O=C(Nc1ccc(O)c(Cl)c1)c1cccc2c1OCCO2	9.83	> 100	
O=C(Nc1cc(F)c(F)c(F)c1)c1cccc2c1OCCO2	0.28	> 100	
O=C1CCN(C(=O)Nc2cc(F)c(F)c(F)c2)[C@@H]2CCCC[C@H]12	2.41	> 100	
O=C1CCN(C(=O)Nc2ccc(F)c(Cl)c2)C(Cc2ccccc2)C1 (stereo not drawn)	5.11	> 20	
